{
  "source": "ChEMBL document CHEMBL1141482",
  "about": "“Selective, high affinity A(2B) adenosine receptor antagonists: N-1 monosubstituted 8-(pyrazol-4-yl)xanthines” (Bioorg Med Chem Lett, 2008)",
  "key": {"Adenosine receptor A3": {"molecular_target": "T1, Adenosine receptor A3 (Homo sapiens, UniProt P0DMS8)", "T1 sequence (P0DMS8 whole entry)": "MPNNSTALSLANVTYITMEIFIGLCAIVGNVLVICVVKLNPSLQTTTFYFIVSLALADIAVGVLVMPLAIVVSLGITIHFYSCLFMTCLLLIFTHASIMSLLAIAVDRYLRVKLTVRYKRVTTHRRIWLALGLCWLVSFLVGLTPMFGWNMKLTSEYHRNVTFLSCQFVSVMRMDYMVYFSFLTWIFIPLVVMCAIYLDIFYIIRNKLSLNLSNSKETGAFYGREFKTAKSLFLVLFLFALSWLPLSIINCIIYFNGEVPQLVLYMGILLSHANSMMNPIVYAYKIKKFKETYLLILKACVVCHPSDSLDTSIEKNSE", "experiment": "Displacement of [125I]-AB-MECA from human A3 receptor expressed in CHO cells", "type": "cell-based", "procedure,_shortened": "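A3 binding: competition for sites labeled by 125I-AB-MECA using CHO cells expressing the A3 receptor.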"}, "Adenosine receptor A2a": {"molecular_target": "Adenosine receptor A2a (Homo sapiens, UniProt P29274)", "sequence (P29274 whole entry)": "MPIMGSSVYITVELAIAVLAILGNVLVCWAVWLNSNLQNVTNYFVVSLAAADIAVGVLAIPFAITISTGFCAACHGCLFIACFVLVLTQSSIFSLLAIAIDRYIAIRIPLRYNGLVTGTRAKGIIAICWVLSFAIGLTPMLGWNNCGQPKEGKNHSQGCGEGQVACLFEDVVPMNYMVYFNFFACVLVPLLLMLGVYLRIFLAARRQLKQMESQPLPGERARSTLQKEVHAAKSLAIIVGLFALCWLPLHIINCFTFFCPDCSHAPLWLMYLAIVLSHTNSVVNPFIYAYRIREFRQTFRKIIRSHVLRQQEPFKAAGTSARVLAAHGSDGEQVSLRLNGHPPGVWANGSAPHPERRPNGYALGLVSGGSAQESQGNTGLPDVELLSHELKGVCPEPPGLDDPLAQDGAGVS", "experiment": "Displacement of [3H]ZM241385 from human A2A receptor expressed in HEK293 cell membranes", "procedure,_shortened": "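A2A affinity by competition with 3H-ZM241385 (2 nM) for binding sites in membranes from HEK-A2A cells.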"}, "Homo sapiens [1]": {"organism": "Homo sapiens", "experiment": "Selectivity for human A2B receptor over human A1 receptor"}, "Adenosine receptor A1": {"molecular_target": "T2, Adenosine receptor A1 (Homo sapiens, UniProt P30542)", "T2 sequence (P30542 whole entry)": "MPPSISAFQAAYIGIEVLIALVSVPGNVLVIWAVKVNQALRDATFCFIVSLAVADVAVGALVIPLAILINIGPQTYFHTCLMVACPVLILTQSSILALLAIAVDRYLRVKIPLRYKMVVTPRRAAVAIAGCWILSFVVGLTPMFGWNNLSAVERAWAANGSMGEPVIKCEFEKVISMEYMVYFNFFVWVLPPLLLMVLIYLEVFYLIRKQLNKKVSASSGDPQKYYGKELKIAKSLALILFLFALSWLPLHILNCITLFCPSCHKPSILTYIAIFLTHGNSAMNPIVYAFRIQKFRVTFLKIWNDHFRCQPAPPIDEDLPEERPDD", "experiment": "Displacement of [3H]-CPX from human A1 receptor expressed in CHO cell membranes", "procedure,_shortened": "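Competitive binding on membranes prepared from A1-expressing CHO cells, radioligand 3H-CPX at 0.5 nM.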"}, "Homo sapiens [2]": {"organism": "Homo sapiens", "experiment": "Selectivity for human A2B receptor over human A3 receptor"}, "Adenosine receptor A2b": {"molecular_target": "T3, Adenosine receptor A2b (Homo sapiens, UniProt P29275)", "T3 sequence (P29275 whole entry)": "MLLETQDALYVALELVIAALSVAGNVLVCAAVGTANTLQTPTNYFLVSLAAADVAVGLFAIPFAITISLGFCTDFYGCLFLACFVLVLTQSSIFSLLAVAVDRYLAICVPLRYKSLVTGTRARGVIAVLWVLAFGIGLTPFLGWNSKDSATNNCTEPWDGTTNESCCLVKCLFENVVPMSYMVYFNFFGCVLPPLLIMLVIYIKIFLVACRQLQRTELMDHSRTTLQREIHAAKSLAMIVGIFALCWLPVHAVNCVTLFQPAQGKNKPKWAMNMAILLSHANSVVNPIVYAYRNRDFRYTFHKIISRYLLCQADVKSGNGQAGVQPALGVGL", "experiment": "Displacement of [3H]-ZM241385 from human A2B receptor expressed in HEK293 cell membranes", "procedure,_shortened": "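Membranes from HEK cells expressing A2B; binding sites labeled with 3H-ZM241385 at 14 nM and displaced competitively.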"}, "Homo sapiens [3]": {"organism": "Homo sapiens", "experiment": "Selectivity for human A2B receptor over human A2A receptor"}},
  "data": [
    {"compound": "CC(C)Cn1c(=O)[nH]c2nc(-c3cnn(Cc4cccc(F)c4)c3)[nH]c2c1=O", "values": [
      {"measurement": "Ki", "setting": "Adenosine receptor A3", "result": 1600, "unit": "nM"},
      {"measurement": "Ki", "setting": "Adenosine receptor A2a", "result": "> 5000", "unit": "nM"},
      {"measurement": "Ratio Ki", "setting": "Homo sapiens [1]", "result": "> 250"},
      {"measurement": "Ki", "setting": "Adenosine receptor A1", "result": "> 6000", "unit": "nM"},
      {"measurement": "Ratio Ki", "setting": "Homo sapiens [2]", "result": 70},
      {"measurement": "Ki", "setting": "Adenosine receptor A2b", "result": 24, "unit": "nM"},
      {"measurement": "Ratio Ki", "setting": "Homo sapiens [3]", "result": "> 200"}
    ]}
  ]
}
